{
  "source": "paper PMC2745078",
  "about": "(Journal of medicinal chemistry, 2009)",
  "key": {"human 2N4R tau [1]": {"molecular_target": "T1, human 2N4R tau (Homo sapiens, UniProt P10636)", "T1 sequence (P10636 1-441 isoform P10636-8)": "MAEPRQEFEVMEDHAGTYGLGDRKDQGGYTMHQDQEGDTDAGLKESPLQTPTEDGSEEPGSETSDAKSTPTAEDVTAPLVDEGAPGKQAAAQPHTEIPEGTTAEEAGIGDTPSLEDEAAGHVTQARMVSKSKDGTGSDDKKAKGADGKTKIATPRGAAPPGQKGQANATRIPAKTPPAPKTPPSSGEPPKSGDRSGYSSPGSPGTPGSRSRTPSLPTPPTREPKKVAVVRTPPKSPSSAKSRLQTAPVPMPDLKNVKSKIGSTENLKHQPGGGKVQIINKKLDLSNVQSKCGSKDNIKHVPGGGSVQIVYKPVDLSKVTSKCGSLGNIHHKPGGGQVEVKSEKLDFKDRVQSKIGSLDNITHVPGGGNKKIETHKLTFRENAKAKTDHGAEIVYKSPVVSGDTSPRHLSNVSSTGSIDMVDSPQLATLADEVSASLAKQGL", "conditions": "near physiological buffer conditions and tau concentrations ref 9; cited from earlier work"}, "Dye aggregation": {"assay": "Dye aggregation", "format": "physicochemical", "conditions": "for slope of double log plot of monomer versus dimer concentration / dissociation equilibrium constant for dimerization (Kdim): assembly buffer; for dissociation equilibrium constant for dimerization (Kdim): 1 h at 37°C, mean ± S.D."}, "human 2N4R tau [2]": {"molecular_target": "T1, human 2N4R tau", "assay": "Filter trap assay for ODS-induced fibrillization of tau", "format": "biochemical"}, "[3]": {"system": "sarkosyl-insoluble tau in organotypic slices from JNPL3 transgenic mice (human tau P301L)", "assay": "Organotypic slice culture, sarkosyl-insoluble tau", "format": "cell-based", "how_it_was_run": "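Cortex/hippocampus of postnatal day-10 JNPL3 mice cut at 400 μm and cultured on membrane inserts 14 days (25% serum). One hemisphere given test compound (0.1 nM–1 μM) for 7 days; contralateral hemisphere given 0.008% DMSO. RIPA extracts equalised for protein, incubated in 1% sarkosyl, spun at 100,000g. Pellet immunoblotted with CP27. Densitometry n = 3, normalised to vehicle; Student's t test.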"}, "[4]": {"system": "organotypic slices from JNPL3 transgenic mice", "assay": "Organotypic slice culture, cleaved PARP1 and α-tubulin levels", "format": "cell-based", "conditions": "seven days"}, "cell culture models": {"system": "cell culture models", "conditions": "cell culture models ref 21, 26, 25; cited from earlier work"}, "human 2N4R tau [5]": {"molecular_target": "T1, human 2N4R tau", "conditions": "electron microscopy assay format"}},
  "note": "pIC50: −log10 of the molar value. Like-named read-outs stand apart in the source and are kept apart here.",
  "data": [
    {"smiles": "CCC(/C=C1\\Sc2ccc(OC)cc2N1CCO)=C\\c1sc2ccc(OC)cc2[n+]1CCO.[I-]", "note": "[Compound 1]", "values": [
      {"measurement": "IC50", "setting": "human 2N4R tau [1]", "value": "submicromolar"}
    ]},
    {"smiles": "CCN1/C(=C/C=C/C=C/C=C/c2sc3ccccc3[n+]2CC)Sc2ccccc21.[I-]", "note": "[Compound 5]", "values": [
      {"measurement": "slope of double log plot of monomer versus dimer concentration", "setting": "Dye aggregation", "value": "1.7 ± 0.1"},
      {"measurement": "dissociation equilibrium constant for dimerization (Kdim)", "setting": "Dye aggregation", "value": "0.68 ± 0.04", "unit": "µM"}
    ]},
    {"smiles": "CCN1/C(=C/C=C/c2oc3ccccc3[n+]2CC)Oc2ccccc21.[I-]", "note": "[Compound 6]", "values": [
      {"measurement": "inhibitory activity", "setting": "human 2N4R tau [2]; at the highest concentration tested", "value": "essentially no inhibitory activity"}
    ]},
    {"smiles": "CCN1/C(=C/C=C/C2=[N+](CC)c3ccccc3C2(C)C)C(C)(C)c2ccccc21.[I-]", "note": "[Compound 8]", "values": [
      {"measurement": "dimerization", "setting": "Dye aggregation; any concentration tested up to 96 μM", "value": "did not dimerize"}
    ]},
    {"smiles": "CCCN1/C(=C/C=C/C2=[N+](CCC)c3ccccc3C2(C)C)C(C)(C)c2ccccc21.[I-]", "note": "[Compound 9]", "values": [
      {"measurement": "reduction of inhibitory potency", "setting": "human 2N4R tau [2]; 9 (three-carbon N-alkyl) versus 8 (two-carbon)", "value": "~ 3 fold"}
    ]},
    {"smiles": "CCCCCCN1/C(=C/C=C/c2sc3ccccc3[n+]2CCCCCC)Sc2ccccc21.[I-]", "note": "[Compound 10]", "values": [
      {"measurement": "inhibitory activity", "setting": "human 2N4R tau [2]; at up to 10 μM concentration", "value": "completely eliminated activity"}
    ]},
    {"smiles": "CCN1/C(=C/C(C)=C/c2sc3ccccc3[n+]2CC)Sc2ccccc21.[I-]", "note": "[Compound 11, 3,3’-diethyl-9-methylthiacarbocyanine iodide]", "values": [
      {"measurement": "effect on tau aggregation", "setting": "[3]; 100 nM, seven days", "value": "Inhibitory activity was lost"},
      {"measurement": "effect on tau aggregation", "setting": "[3]; 300 nM and above, seven days", "value": "tau aggregation was induced"},
      {"measurement": "tau aggregation relative to DMSO vehicle alone", "setting": "[3]; 1 – 10 nM, seven days", "value": "~ 50%"},
      {"measurement": "lowest media concentration inhibiting tau aggregation", "setting": "[3]; organotypic slices", "value": 1, "unit": "nM"},
      {"measurement": "decrease of IC50 by methyl meso substituent", "setting": "human 2N4R tau [2]; 11 versus hydrogen meso compound", "value": 3, "unit": "fold"},
      {"measurement": "pIC50", "setting": "human 2N4R tau [2]; IC50, filter trap assay", "value": "~6.52"},
      {"measurement": "levels of α-tubulin", "setting": "[4]; 1 nM", "value": "unchanged"},
      {"measurement": "levels of α-tubulin", "setting": "[4]; 1 μM", "value": "depletion of α-tubulin"},
      {"measurement": "levels of cleaved PARP1", "setting": "[4]; any tested concentration", "value": "did not increase"},
      {"measurement": "slope of double log plot of monomer versus dimer concentration", "setting": "Dye aggregation", "value": "2.3 ± 0.1"},
      {"measurement": "dissociation equilibrium constant for dimerization (Kdim)", "setting": "Dye aggregation", "value": "20.9 ± 0.7", "unit": "µM"},
      {"measurement": "concentration for dimerization relative to 1", "setting": "Dye aggregation; higher than 1 under identical conditions", "value": "10.0 ± 0.2", "unit": "fold"},
      {"measurement": "concentration initiating apoptosis and collapse of the microtubule cytoskeleton", "setting": "cell culture models", "value": "> 300", "unit": "nM"}
    ]},
    {"smiles": "CC(/C=C1\\Sc2ccccc2N1CCCS(=O)(=O)[O-])=C\\c1sc2ccccc2[n+]1CCCS(=O)(=O)[O-].CC[n+]1ccccc1", "note": "[Compound 12]", "values": [
      {"measurement": "inhibitory activity", "setting": "human 2N4R tau [2]; at up to 10 μM concentration", "value": "completely lost"},
      {"measurement": "slope of double log plot of monomer versus dimer concentration", "setting": "Dye aggregation", "value": "1.8 ± 0.1"},
      {"measurement": "dissociation equilibrium constant for dimerization (Kdim)", "setting": "Dye aggregation", "value": "7.5 ± 0.4", "unit": "µM"}
    ]},
    {"smiles": "CN(C)c1ccc2nc3ccc(N(C)C)cc3[s+]c2c1.[Cl-]", "note": "[Methylene blue, 3,7-bis(dimethylamino)phenothiazin-5-ium chloride]", "values": [
      {"measurement": "behaviour as antagonist", "setting": "human 2N4R tau [5]", "value": "partial antagonist"}
    ]}
  ]
}
